Reference: ChEMBL document CHEMBL2311380, “The first total synthesis and biological evaluation of marine natural products ma'edamines A and B” (Bioorg Med Chem Lett, 2013)
Active and inactive are the calls of the source. The calls are words filed in the database; no cut-off is given here.

Key:
A549 [1] = assay: Cytotoxicity against human lung adenocarcinoma cell line A549 assessed as inhibition of cell viability measured after 24 hrs by MTT assay; type: functional, cell-based; conditions: A549, 24 h
Outline: (§1)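 Exponentially growing cells exposed to compound, then allowed to proliferate for two to three population doubling times; surviving cells quantified by MTT reduction by mitochondrial dehydrogenase to formazan, dissolved in DMSO and read at 570 nm.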

THP-1 = assay: Cytotoxicity against human acute monocytic leukemia cell line THP1 assessed as inhibition of cell viability measured after 24 hrs by MTT assay; type: functional, cell-based; conditions: THP-1, 24 h; outline: as §1
MCF7 [2] = assay: Cytotoxicity against human breast cancer cell line MCF7 assessed as inhibition of cell viability […] by MTT assay; type: functional, cell-based
A549 [3] = assay: Cytotoxicity against human […] assessed as cell death measured at 5 ug/mL after 24 hrs by MTT assay; type: functional
Outline: (§2)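 Cells in exponential growth exposed to compound, then left to proliferate for two to three population doubling times so viable, proliferating cells are told apart from non-proliferating ones. Surviving cells estimated by MTT reduction to formazan by mitochondrial dehydrogenase; formazan dissolved in DMSO and read at 570 nm.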

COLO 205 [4] = assay: Cytotoxicity against human colon cancer line COLO205 assessed as cell death measured at 10 ug/mL after 24 hrs by MTT assay; type: functional; outline: as §2
MCF7 [5] = assay: Cytotoxicity against human colon cancer line MCF7 assessed as cell death measured at 1 ug/mL after 24 hrs by MTT assay; type: functional; outline: as §2
A549 [6] = assay: Cytotoxicity against human […] assessed as cell death measured at 7 ug/mL after 24 hrs by MTT assay; type: functional; outline: as §2
COLO 205 [7] = assay: Cytotoxicity against human colon cancer line COLO205 assessed as cell death measured at 5 ug/mL after 24 hrs by MTT assay; type: functional; outline: as §2
COLO 205 [8] = assay: Cytotoxicity against human colon cancer line COLO205 assessed as cell death measured at 7 ug/mL after 24 hrs by MTT assay; type: functional; outline: as §2
COLO 205 [9] = assay: Cytotoxicity against human colon cancer line COLO205 assessed as inhibition of cell viability measured after 24 hrs by MTT assay; type: functional, cell-based; conditions: COLO 205, 24 h; outline: as §1
COLO 205 [10] = assay: Cytotoxicity against human colon cancer line COLO205 assessed as cell death measured at 1 ug/mL after 24 hrs by MTT assay; type: functional; outline: as §2
MCF7 [11] = assay: Cytotoxicity against human colon cancer line MCF7 assessed as cell death measured at 2 ug/mL after 24 hrs by MTT assay; type: functional; outline: as §2
COLO 205 [12] = assay: Cytotoxicity against human colon cancer line COLO205 assessed as cell death measured at 2 ug/mL after 24 hrs by MTT assay; type: functional; outline: as §2
MCF7 [13] = assay: Cytotoxicity against human colon cancer line MCF7 assessed as cell death measured at 7 ug/mL after 24 hrs by MTT assay; type: functional; outline: as §2
A549 [14] = assay: Cytotoxicity against human […] assessed as cell death measured at 10 ug/mL after 24 hrs by MTT assay; type: functional; outline: as §2
MCF7 [15] = assay: Cytotoxicity against human colon cancer line MCF7 assessed as cell death measured at 5 ug/mL after 24 hrs by MTT assay; type: functional; outline: as §2
A549 [16] = assay: Cytotoxicity against human […] assessed as cell death measured at 2 ug/mL after 24 hrs by MTT assay; type: functional; outline: as §2
A549 [17] = assay: Cytotoxicity against human […] assessed as cell death measured at 1 ug/mL after 24 hrs by MTT assay; type: functional; outline: as §2
MCF7 [18] = assay: Cytotoxicity against human colon cancer line MCF7 assessed as cell death measured at 10 ug/mL after 24 hrs by MTT assay; type: functional; outline: as §2
MCF7 [19] = assay: Cytotoxicity against human breast cancer cell line MCF7 assessed as cell survival measured after 24 hrs by MTT assay relative to control; type: functional; outline: as §2
B16-F10 = assay: Cytotoxicity against mouse melanoma cell line B16F10 assessed as inhibition of cell viability measured after 24 hrs by MTT assay; type: functional, cell-based; conditions: B16-F10, 24 h; outline: as §1
MCF7 [20] = assay: Induction of apoptosis in human MCF7 cells assessed as DNA laddering at IC50 concentration measured after 24 hrs by DNA laddering assay relative to control; type: functional, cell-based
Outline: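 DNA from treated and untreated cells run on a gel and examined for fragmentation (laddering).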

MCF7 [21] = assay: Induction of apoptosis in human MCF7 cells assessed as double-strand DNA break at IC50 concentration measured after 24 hrs by comet assay relative to control; type: functional, cell-based
Outline: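 Treated cells embedded in low melting agarose on a microscope slide, lysed at alkaline pH, electrophoresed at high pH, then examined for comet tails as a sign of double-strand DNA breaks, with untreated cells as control.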

HepG2 = assay: Cytotoxicity against human liver hepatocellular carcinoma cell line HepG2 assessed as inhibition of cell viability measured after 24 hrs by MTT assay; type: functional, cell-based; conditions: HepG2, 24 h; outline: as §1

COc1ccc(Cc2nc(-c3cc(Br)c(O)c(Br)c3)cnc2Cl)cc1Br
IC50 (A549 [1]): 41.2 µM | IC50 (THP-1): 108 µM

COc1ccc(Cc2nc(-c3cc(Br)c(OCCCN(C)C)c(Br)c3)cnc2Cl)cc1Br
IC50 (A549 [1]): 14.4 µM | IC50 (THP-1): 87.3 µM

COc1ccc(Cc2nc(-c3cc(Br)c(O)c(Br)c3)c[nH]c2=O)cc1Br
IC50 (A549 [1]): 52 µM | IC50 (THP-1): 125 µM

CNCCCOc1c(Br)cc(-c2cnc(Cl)c(Cc3ccc(OC)c(Br)c3)n2)cc1Br
IC50 (A549 [1]): 25.3 µM | IC50 (THP-1): 133 µM

COc1cc([C@@H]2c3cc4c(cc3[C@@H](O[C@@H]3O[C@@H]5CO[C@@H](C)O[C@H]5[C@H](O)[C@H]3O)[C@H]3COC(=O)[C@H]23)OCO4)cc(OC)c1O [ETOPOSIDE]
IC50 (MCF7 [2]): 16.3 µM | Activity (A549 [3]): 100% | Activity (COLO 205 [4]): 100% | Activity (MCF7 [5]): 4.3% | Activity (A549 [6]): 100% | Activity (COLO 205 [7]): 78.7% | Activity (COLO 205 [8]): 100% | IC50 (COLO 205 [9]): 5.3 µM | Activity (COLO 205 [10]): 17.8% | Activity (MCF7 [11]): 8.9% | Activity (COLO 205 [12]): 39.2% | Activity (MCF7 [13]): 33.7% | Activity (A549 [14]): 100% | Activity (MCF7 [15]): 23.9% | Activity (A549 [16]): 93.4% | Activity (A549 [17]): 47.9% | Activity (MCF7 [18]): 51%

COc1ccc(Cc2nc(-c3cc(Br)c(OCCCN(C)C)c(Br)c3)c[nH]c2=O)cc1Br [Ma'edamine A]
Survival (MCF7 [19]): 47.7% | IC50 (A549 [1]): 12.2 µM | IC50 (MCF7 [2]): 6.9 µM | IC50 (THP-1): 46.2 µM | IC50 (COLO 205 [9]): 7.9 µM | IC50 (B16-F10): 16.7 µM | Activity (MCF7 [20]): Active | Activity (MCF7 [21]): Active | IC50 (HepG2): 29.6 µM

CNCCCOc1c(Br)cc(-c2c[nH]c(=O)c(Cc3ccc(OC)c(Br)c3)n2)cc1Br [Ma'edamine B]
Survival (MCF7 [19]): 49.256% | IC50 (A549 [1]): 15.4 µM | IC50 (MCF7 [2]): 10.9 µM | IC50 (THP-1): 90.7 µM | IC50 (COLO 205 [9]): 10.3 µM | IC50 (B16-F10): 53.3 µM | Activity (MCF7 [20]): Active | Activity (MCF7 [21]): Active | IC50 (HepG2): 42.8 µM
